Converted amounts (≈) assume the structure as drawn. A value given as a limit tells only on which side of the number the result lay.

From ChEMBL document CHEMBL1137183, “4-Aryl-3-(mercapto)quinolin-2-ones: novel maxi-K channel opening relaxants of corporal smooth muscle” (Bioorg Med Chem Lett, 2004) come the findings set out here.

Data set [1] is described as follows: Solubility was determined. Format: physicochemical. The procedure, abridged: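 Aqueous solubility measured in HPLC-grade water by a UV absorptivity method, reported in mg/mL.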
The species entered for the next data set is Oryctolagus cuniculus. As to the kind of experiment: Percentage inhibition by the compound in isolated rabbit corpus cavernosum at 10 uM. Format: functional. The procedure, abridged: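 New Zealand white rabbits (3.4–3.7 kg) euthanized by pentobarbital overdose. Corpus cavernosum strips, 3–5 mm, cut after removal of the tunica and held in modified Krebs-Henseleit bicarbonate buffer at 37 °C. Isometric force recorded. Strips pre-contracted with phenylephrine 3 μM to a steady force, then compound added. Result is % inhibition of force relative to vehicle control; n given per value.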

A short description of data set [2]: Effect on maxi-K mediated outward current in xenopus laevis oocytes at 20 uM. In kind it is functional, Xenopus sp., Oocyte. The procedure, abridged:
(§1)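 Two-electrode voltage clamp of whole-cell outward K+ current in Xenopus laevis oocytes expressing cloned hSlo maxi-K channels. Single drug concentration per line. Current is the iberiotoxin-sensitive fraction, tested in at least five oocytes. Value is the average current as a percentage of drug-free control (100%).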

In a further data set the test system is Oocyte. As to the kind of experiment: Effect on maxi-K mediated outward current in xenopus laevis oocytes at 20 uM; In soluble. Format: functional, cell-based. Particulars: Xenopus sp. The gist of the method: as §1
The nature of data set [3]: Effect on maxi-K mediated outward current in xenopus laevis oocytes at 5 uM. Format: functional, Xenopus sp., Oocyte. The procedure, abridged: as §1

A word on the solubility: it is the concentration that dissolves in the medium under given conditions. Higher therefore signals a readily soluble substance. For orientation: Inhibition means the change of the read-out against control, counted positive when it falls. Read a high Inhibition as a strong effect. The compound `OCCCSc1c(O)nc2ccc(C(F)(F)F)cc2c1-c1cc(Cl)ccc1O` returned a solubility in data set [1] of 3 µg/mL (≈ 6.98 µM). The compound also showed an Inhibition in the data set filed under Oryctolagus cuniculus of 23%. In addition, the hSlo current in data set [2] stood at 242%.
In data set [1], `CSc1c(O)nc2ccc(C(F)(F)F)cc2c1-c1cc(Cl)ccc1O` registered a solubility below 1 µg/mL. The Inhibition in the data set filed under Oryctolagus cuniculus is listed as 22%. Besides, the hSlo current in data set [2] was 231%.
As to `O=c1[nH]c2cc(C(F)(F)F)ccc2n1-c1cc(Cl)ccc1O`, in the data set listed under Oryctolagus cuniculus, the Inhibition turned out to be 31%. This compound returned a hSlo current in data set [2] of 132%.
The compound `OCCSc1c(O)nc2ccc(C(F)(F)F)cc2c1-c1cc(Cl)ccc1O` yielded a solubility in data set [1] of 4 µg/mL (≈ 9.62 µM). This compound registered an Inhibition in the data set listed under Oryctolagus cuniculus of 43%. In addition, in data set [2], the hSlo current came to 348%.
For `OCC(O)CSc1c(O)nc2ccc(C(F)(F)F)cc2c1-c1cc(Cl)ccc1O` (centres undefined), in that order: 190 µg/mL (≈ 426 µM), 31% and 246%.
Consider `Oc1ccc(Cl)cc1-c1c(S)c(O)nc2ccc(C(F)(F)F)cc12`, for which the solubility in data set [1] worked out at 3 µg/mL (≈ 8.07 µM). In addition, the hSlo current in data set [2] came to 197%.
For `CC(C)(C)Sc1c(O)nc2ccc(C(F)(F)F)cc2c1-c1cc(Cl)ccc1O`, the solubility in data set [1] was below 1 µg/mL. Besides, the hSlo current entry in the data set on Oocyte was “Insoluble”; in data set [3], 73%.
